# pIC50: −log10 of the molar value.
# Legend:
# Experiment in all cases: radiolabelled iodothyronine uptake inhibition in transfected COS1 cells
# Type in all cases: cell-based
# [1] = target: LAT1 (hSLC7A5, cotransfected with hSLC3A2) (Homo sapiens, UniProt Q01650)
# How it was run: (§1)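 COS1 cells cotransfected with 100 ng transporter vector, 100 ng hSLC3A2 (4F2 heavy chain), and 50 ng hCRYM to limit efflux; empty vector served as control. At 48 h post-transfection, cells were washed in BSA-free DPBS+Ca²⁺/Mg²⁺/0.1% glucose. They were then incubated at 37°C with 1 nM 3,3′-T2 plus [¹²⁵I]-3,3′-T2 (5 × 10⁴ cpm) and increasing inhibitor concentrations or vehicle. Finally, cells were rinsed, lysed in 0.1 N NaOH, and gamma-counted.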
# [2] = target: T1, LAT2 (hSLC7A8, cotransfected with hSLC3A2) (Homo sapiens, UniProt Q9UHI5)
# T1 sequence (Q9UHI5 1-535): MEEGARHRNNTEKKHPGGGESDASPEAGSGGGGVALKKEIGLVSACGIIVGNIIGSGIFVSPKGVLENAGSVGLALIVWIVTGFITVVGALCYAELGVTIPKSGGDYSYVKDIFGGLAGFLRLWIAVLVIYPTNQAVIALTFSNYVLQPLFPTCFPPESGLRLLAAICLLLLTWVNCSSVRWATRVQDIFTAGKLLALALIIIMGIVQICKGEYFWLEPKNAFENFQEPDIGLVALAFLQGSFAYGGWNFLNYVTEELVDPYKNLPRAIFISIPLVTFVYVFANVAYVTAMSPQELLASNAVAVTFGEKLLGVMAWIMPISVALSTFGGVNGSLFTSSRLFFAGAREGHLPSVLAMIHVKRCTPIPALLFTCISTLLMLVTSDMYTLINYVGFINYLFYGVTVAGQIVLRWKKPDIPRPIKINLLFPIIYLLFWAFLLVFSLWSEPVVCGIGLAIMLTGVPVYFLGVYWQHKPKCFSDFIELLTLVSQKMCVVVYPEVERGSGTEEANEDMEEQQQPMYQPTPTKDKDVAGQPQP
# T1 sequence (P08195 2-529 partner): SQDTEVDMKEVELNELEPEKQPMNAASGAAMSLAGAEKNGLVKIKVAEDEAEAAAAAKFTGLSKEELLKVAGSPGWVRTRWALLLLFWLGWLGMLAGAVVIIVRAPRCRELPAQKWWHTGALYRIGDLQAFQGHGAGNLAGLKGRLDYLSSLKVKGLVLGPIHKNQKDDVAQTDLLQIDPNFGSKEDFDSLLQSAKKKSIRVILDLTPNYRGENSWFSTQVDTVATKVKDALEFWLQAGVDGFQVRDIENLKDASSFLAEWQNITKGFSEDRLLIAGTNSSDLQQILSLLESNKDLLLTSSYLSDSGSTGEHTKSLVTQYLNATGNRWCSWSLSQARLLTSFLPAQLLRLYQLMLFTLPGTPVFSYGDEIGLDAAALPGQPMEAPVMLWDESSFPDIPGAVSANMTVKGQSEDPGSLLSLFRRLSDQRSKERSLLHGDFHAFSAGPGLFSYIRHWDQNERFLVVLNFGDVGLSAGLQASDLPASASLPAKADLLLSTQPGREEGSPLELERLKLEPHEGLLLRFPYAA
# How it was run: as §1
# MCT10 (hMCT10) = target: T2, MCT10 (hMCT10) (Homo sapiens, UniProt Q8TF71)
# T2 sequence (Q8TF71 1-515): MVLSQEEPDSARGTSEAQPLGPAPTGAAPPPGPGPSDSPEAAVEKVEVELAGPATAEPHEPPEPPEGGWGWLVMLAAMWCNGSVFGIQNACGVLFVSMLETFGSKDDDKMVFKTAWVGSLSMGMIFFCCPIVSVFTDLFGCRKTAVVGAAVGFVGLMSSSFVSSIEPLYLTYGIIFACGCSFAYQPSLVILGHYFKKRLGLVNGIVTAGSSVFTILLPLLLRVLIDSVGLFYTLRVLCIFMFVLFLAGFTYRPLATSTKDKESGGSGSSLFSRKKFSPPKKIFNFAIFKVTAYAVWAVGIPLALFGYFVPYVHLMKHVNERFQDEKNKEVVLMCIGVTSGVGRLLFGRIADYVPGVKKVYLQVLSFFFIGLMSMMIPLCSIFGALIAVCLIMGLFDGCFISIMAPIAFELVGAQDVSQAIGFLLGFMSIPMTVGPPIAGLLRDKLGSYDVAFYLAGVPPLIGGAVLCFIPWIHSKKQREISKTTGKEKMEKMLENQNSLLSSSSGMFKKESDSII
# [3] = target: T3, OATP1A2 (Human (h) OATP1A2) (Homo sapiens, UniProt P46721)
# T3 sequence (P46721 1-670): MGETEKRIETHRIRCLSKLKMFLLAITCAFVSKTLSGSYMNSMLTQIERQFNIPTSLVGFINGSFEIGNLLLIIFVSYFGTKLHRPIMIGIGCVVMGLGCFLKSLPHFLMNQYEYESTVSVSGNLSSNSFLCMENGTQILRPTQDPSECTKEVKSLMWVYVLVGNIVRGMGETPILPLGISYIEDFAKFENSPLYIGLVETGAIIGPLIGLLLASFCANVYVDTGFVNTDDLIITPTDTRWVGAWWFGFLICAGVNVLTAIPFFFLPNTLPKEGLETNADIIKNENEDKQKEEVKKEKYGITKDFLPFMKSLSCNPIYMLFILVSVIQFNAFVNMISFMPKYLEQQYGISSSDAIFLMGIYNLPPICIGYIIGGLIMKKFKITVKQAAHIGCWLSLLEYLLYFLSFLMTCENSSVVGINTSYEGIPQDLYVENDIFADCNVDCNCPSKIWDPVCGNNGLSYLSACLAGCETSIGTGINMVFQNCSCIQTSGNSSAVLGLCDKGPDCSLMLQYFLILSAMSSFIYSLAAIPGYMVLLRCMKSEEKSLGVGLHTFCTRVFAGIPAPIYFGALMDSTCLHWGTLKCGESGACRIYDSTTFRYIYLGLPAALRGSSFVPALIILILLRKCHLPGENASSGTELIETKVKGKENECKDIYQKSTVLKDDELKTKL
# MCT8 (hMCT8) = MCT8 (hMCT8) (Homo sapiens, UniProt P36021)
# MCT8 (hMCT8), sequence (P36021 2-539): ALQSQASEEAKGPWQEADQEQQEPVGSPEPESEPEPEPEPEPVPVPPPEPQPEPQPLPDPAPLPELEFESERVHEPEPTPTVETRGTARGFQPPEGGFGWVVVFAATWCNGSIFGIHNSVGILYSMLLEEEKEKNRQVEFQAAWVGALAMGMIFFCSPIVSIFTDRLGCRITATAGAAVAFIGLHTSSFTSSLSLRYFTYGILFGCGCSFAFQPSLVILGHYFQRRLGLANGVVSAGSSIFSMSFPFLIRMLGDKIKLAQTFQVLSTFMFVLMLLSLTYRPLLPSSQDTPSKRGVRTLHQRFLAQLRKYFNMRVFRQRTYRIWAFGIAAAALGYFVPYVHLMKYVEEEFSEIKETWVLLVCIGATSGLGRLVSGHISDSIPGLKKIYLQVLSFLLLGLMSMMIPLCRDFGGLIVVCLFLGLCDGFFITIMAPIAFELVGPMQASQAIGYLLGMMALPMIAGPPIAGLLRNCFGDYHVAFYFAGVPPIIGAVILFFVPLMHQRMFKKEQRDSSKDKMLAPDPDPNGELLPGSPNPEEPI
# LAT1 (hSLC7A5, cotransfected with hSLC3A2), sequence (Q01650 whole entry, one chain of several): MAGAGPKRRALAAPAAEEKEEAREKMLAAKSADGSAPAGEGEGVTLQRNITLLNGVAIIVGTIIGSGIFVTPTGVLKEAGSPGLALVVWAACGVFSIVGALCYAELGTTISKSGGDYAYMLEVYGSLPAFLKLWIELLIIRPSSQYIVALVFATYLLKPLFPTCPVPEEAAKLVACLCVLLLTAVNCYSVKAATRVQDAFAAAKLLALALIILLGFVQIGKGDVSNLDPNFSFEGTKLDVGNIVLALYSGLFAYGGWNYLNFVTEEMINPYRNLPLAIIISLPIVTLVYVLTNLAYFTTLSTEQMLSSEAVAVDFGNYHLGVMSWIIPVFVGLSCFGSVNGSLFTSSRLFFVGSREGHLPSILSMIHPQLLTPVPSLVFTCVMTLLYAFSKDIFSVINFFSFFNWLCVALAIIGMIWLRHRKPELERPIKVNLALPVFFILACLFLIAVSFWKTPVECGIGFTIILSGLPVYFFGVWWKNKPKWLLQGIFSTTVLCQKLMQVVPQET
pIC50 (MCT10 (hMCT10)),pIC50 [3],pIC50 (MCT8 (hMCT8)),Compound,also measured
–,–,–,"NC1(C(=O)O)CC2CCC1C2 (stereo not shown) [BCH, 2-Amino-2-norbornanecarboxylic acid]",pIC50 [1]: 3.84; pIC50 [2]: ~4.00
< 2.00,–,–,N[C@@H](Cc1c[nH]c2ccccc12)C(=O)O [L-tryptophan],–
–,4.64,–,C[C@@H]1O[C@@H](O[C@H]2[C@H](Oc3cc(O)c4c(c3)O[C@H](c3ccc(O)cc3)CC4=O)O[C@H](CO)[C@@H](O)[C@@H]2O)[C@H](O)[C@H](O)[C@H]1O [Naringin],–
–,4.30,–,CO[C@H]1/C=C/O[C@@]2(C)Oc3c(C)c(O)c4c(O)c(c(/C=N/N5CCN(C)CC5)c(O)c4c3C2=O)NC(=O)/C(C)=C\C=C\[C@H](C)[C@H](O)[C@@H](C)[C@@H](O)[C@@H](C)[C@H](OC(C)=O)[C@@H]1C [Rifampicin],–
–,< 5.00,6.92,COc1cc([C@@H]2Oc3c(O)cc([C@H]4Oc5cc(O)cc(O)c5C(=O)[C@@H]4O)cc3[C@H]2CO)ccc1O [Silychristin],–
< 4.00,5.82,~4.00,COc1ccc(CCN(C)CCCC(C#N)(c2ccc(OC)c(OC)c2)C(C)C)cc1OC (stereo not shown) [Verapamil],–

# Source: PMC9526468 (Thyroid, 2022)
